Data from ChEMBL document CHEMBL3804792, “Discovery and analgesic evaluation of 8-chloro-1,4-dihydropyrido[2,3-b]pyrazine-2,3-dione as a novel potent d-amino acid oxidase inhibitor” (Eur J Med Chem, 2016).
Calls of active or inactive are those of the source.

How the values were obtained:
D-amino-acid oxidase [1] = molecular target: D-amino-acid oxidase (Sus scrofa, UniProt P00371); experiment: Inhibition of DAAO in porcine kidney homogenate using D-alanine as substrate assessed as pyruvate production incubated for 5 mins by microplate reader analysis
Sequence of D-amino-acid oxidase (Sus scrofa, UniProt P00371) (P00371 whole entry): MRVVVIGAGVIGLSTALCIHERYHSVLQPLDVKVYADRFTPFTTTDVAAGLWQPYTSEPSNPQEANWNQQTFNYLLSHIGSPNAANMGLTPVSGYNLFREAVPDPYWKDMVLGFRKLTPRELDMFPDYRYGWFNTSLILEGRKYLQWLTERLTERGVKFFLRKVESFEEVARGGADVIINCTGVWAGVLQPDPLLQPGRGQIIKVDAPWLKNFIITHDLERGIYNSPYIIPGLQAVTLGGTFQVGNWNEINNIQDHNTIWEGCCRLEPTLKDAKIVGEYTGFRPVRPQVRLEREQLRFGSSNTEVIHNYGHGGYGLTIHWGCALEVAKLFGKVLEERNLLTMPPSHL

D-amino-acid oxidase [2] = molecular target: D-amino-acid oxidase (Rattus norvegicus, UniProt O35078); experiment: Inhibition of rat spinal DAAO using D-alanine as substrate assessed as pyruvate production incubated for 60 mins by microplate reader analysis
Sequence of D-amino-acid oxidase (Rattus norvegicus, UniProt O35078) (O35078 whole entry): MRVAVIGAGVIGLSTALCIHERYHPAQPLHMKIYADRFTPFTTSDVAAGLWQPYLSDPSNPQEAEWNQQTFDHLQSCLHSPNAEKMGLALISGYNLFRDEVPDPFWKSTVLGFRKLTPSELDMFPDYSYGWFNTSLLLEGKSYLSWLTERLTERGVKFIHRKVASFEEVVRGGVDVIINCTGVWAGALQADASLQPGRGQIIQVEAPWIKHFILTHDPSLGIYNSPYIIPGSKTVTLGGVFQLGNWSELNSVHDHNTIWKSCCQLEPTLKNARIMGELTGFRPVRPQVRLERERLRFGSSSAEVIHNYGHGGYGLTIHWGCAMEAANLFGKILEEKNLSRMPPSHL

D-amino-acid oxidase [3] = molecular target: D-amino-acid oxidase (Homo sapiens, UniProt P14920); experiment: Inhibition of human recombinant DAAO using D-alanine as substrate assessed as pyruvate production incubated for 60 mins by microplate reader analysis
Sequence of D-amino-acid oxidase (Homo sapiens, UniProt P14920) (P14920 whole entry): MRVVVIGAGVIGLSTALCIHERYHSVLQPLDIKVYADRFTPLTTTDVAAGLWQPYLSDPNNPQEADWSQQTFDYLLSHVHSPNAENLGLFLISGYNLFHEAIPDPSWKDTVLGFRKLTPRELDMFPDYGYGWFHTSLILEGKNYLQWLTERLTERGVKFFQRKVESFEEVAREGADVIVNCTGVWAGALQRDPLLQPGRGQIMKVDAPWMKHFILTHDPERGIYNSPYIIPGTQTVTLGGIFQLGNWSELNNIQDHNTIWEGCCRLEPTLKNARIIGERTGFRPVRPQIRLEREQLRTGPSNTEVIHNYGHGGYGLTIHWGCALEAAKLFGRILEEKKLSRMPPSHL

Rattus norvegicus [4] = experiment: Analgesic activity in Wistar rat assessed as inhibition of formalin-induced paw flinch response in acute phase up to 3 ug, it administered as bolus injection 30 mins prior to formalin challenge measured within 10 mins relative to normal saline control; type: functional, organism-based
In short: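 Intrathecally catheterized male Wistar rats (n = 6 per group) got a bolus of saline (10 µL) or compound (0.1–3 µg) 30 min before 50 µL 5% formalin sc into dorsal right hindpaw. Flinches counted in 1-min epochs every 10 min for 90 min; acute phase is the first 10 min. Compared with saline by one-way ANOVA and Student-Newman-Keuls test.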

Rattus norvegicus [5] = experiment: Analgesic activity in it dosed Wistar rat assessed as inhibition of formalin-induced paw flinch response in tonic phase administered as bolus injection 30 mins prior to formalin challenge measured from 10 to 90 mins relative to normal saline control; type: functional
In short: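 Intrathecally catheterised male Wistar rats, n = 6 per group. A bolus of 0.1-3 µg was given intrathecally 30 min before 50 µL of 5% formalin s.c. into the dorsal right hindpaw. Flinches counted in 1-min epochs at 10-min intervals over 90 min. […] Saline (10 µL) group as control.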

Rattus norvegicus [6] = experiment: Analgesic activity in Wistar rat assessed as inhibition of NMDA-induced pain at 10 ug, it administered 30 mins prior to NMDA challenge measured for 10 mins; type: functional, organism-based
In short: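 Male Wistar rats with lumbar intrathecal PE-10 catheters, placement checked by lidocaine-induced hind-limb paralysis; n = 6 per group. Intrathecal saline, MK-801 or compound 30 min before intrathecal NMDA (5 nmol). Scratching, biting and licking duration recorded for 10 min; means ± S.E.M., one-way ANOVA with Student-Newman-Keuls test versus saline.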

Rattus norvegicus [7] = species: Rattus norvegicus; experiment: Analgesic activity in Wistar rat spinal nerve ligation-induced neuropathic pain model assessed as reduction in mechanical allodynia assessed as increase in ipsilateral paw withdrawal response at 30 ug, it measured after 1 hr; type: functional
In short: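 Spinal nerve-ligated male Wistar rats, intrathecally catheterised; only rats with threshold <8 g and no major impairment were included. After intrathecal dosing, ipsilateral hind-limb withdrawal threshold to monofilaments was measured on a metal grid after ≥30 min acclimation, at 0.5, 1, 2 and 4 h. n = 6. Results converted to %MPE against baseline.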

Rattus norvegicus [8] = species: Rattus norvegicus; experiment: Effect on contralateral paw withdrawal in Wistar rat spinal nerve ligation-induced neuropathic pain model at 30 ug, it measured after 0.5 to 4 hrs; type: ADME, organism-based; conditions: in vivo, icv_or_intrathecal
In short: (§1)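 Spinal nerve-ligated male Wistar rats, included only with ipsilateral withdrawal threshold < 8 g and no major impairment, dosed intrathecally. Mechanical thresholds (von Frey monofilaments on a metal grid) and radiant-heat paw withdrawal latency (20 s cut-off, mean of three trials 10 min apart) measured on both paws before and 0.5, 1, 2, 4 h after dosing. Thresholds converted to % MPE; two-way ANOVA.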

Rattus norvegicus [9] = species: Rattus norvegicus; experiment: Analgesic activity in Wistar rat spinal nerve ligation-induced neuropathic pain model assessed as reduction in heat hyperalgesia assessed as increase in ipsilateral paw withdrawal response at 30 ug, it measured after 1 hr; type: functional
In short: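 Spinal nerve-ligated male Wistar rats, intrathecally catheterised; only those with ipsilateral withdrawal threshold <8 g were used. After intrathecal dosing, radiant heat was applied to the plantar hind paw and withdrawal latency read, cut-off 20 s. Each paw tested three times at 10-min intervals and averaged. n = 6. Read at 0.5, 1, 2 and 4 h.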

Rattus norvegicus [10] = species: Rattus norvegicus; experiment: Analgesic activity in Wistar rat spinal nerve ligation-induced neuropathic pain model assessed as reduction in mechanical allodynia assessed as increase in ipsilateral paw withdrawal response at 30 ug, it measured after 0.5 to 4 hrs; type: functional, organism-based; in short: as §1
Rattus norvegicus [11] = species: Rattus norvegicus; experiment: Analgesic activity in Wistar rat spinal nerve ligation-induced neuropathic pain model assessed as reduction in heat hyperalgesia assessed as increase in ipsilateral paw withdrawal response at 30 ug, it measured after 0.5 to 4 hrs; type: functional, organism-based; in short: as §1
Mus musculus [12] = experiment: Analgesic activity in Swiss mouse assessed as inhibition of formalin-induced tonic pain at 10 mg/kg administered as oral gavage 30 mins prior to formalin challenge measured from 20 to 40 mins relative to normal saline control; type: functional; design: scale not given: the % may be the effect or the level left
In short: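 Fasted male Swiss mice (18-22 g), n = 6. Dosed 10 mg/kg by oral gavage 30 min before 10 µL of 5% formalin in 0.9% saline injected s.c. into the dorsal right hindpaw. Licking/biting duration was scored manually and pooled over 20-40 min as tonic pain. Drug dissolved in normal saline at pH 7.3-7.5. Compared with a saline control group.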

Mus musculus [13] = experiment: Analgesic activity in Swiss mouse assessed as inhibition of formalin-induced acute pain at 0.3 to 10 mg/kg, sc administered 30 mins prior to formalin challenge measured within 5 mins relative to normal saline control; type: functional, organism-based
In short: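 Male Swiss mice (18e22 g), n = 6 per group; saline (10 mL/kg) or compound sc 30 min before 10 µL 5% formalin in 0.9% saline sc into dorsal right hindpaw. Licking/biting duration manually pooled over 0–5 min (acute phase) and compared with saline group; one-way ANOVA with Student-Newman-Keuls post-hoc test.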

Mus musculus [14] = experiment: Analgesic activity in sc dosed Swiss mouse assessed as inhibition of formalin-induced tonic pain administered 30 mins prior to formalin challenge measured from 20 to 40 mins relative to normal saline control; type: functional
In short: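 Male Swiss mice, n = 6 per group. Dosed s.c. at 0.3-30 mg/kg in saline (10 mL/kg) 30 min before 10 µL of 5% formalin s.c. into the dorsal right hindpaw. Licking/biting time was pooled over 20-40 min as tonic pain. Values compared with saline control. Emax and ED50 taken from the dose-response. One-way ANOVA with Student-Newman-Keuls test.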

[15] = Apparent oral bioavailability in Swiss mouse at 10 mg/kg administered as oral gavage; type: ADME, organism-based; conditions: in vivo, read-out: Fapp
Mus musculus [16] = experiment: Attenuation of morphine analgesic tolerance in Swiss mouse assessed as latency of licking/biting/jumping at 10 ug, it bid coadministered with morphine at 12 hr intervals for 7 days by hot-plate test; type: functional, organism-based
In short: (§2)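 Swiss mice (n = 6 per group) received intrathecal saline, morphine, or compound (10 µg) plus morphine twice daily, 12 h apart, for 7 days. On day 8, a single intrathecal saline or compound dose was given 15 min before saline or morphine challenge. Hot plate at 55 ± 0.1 °C with 40 s cut-off; lick/bite/jump latency read before and 0.5, 1, 2 h after injection on days 1, 3, 5, 7, 8. AUC0–2 h analysed by two-way ANOVA with Student-Newman-Keuls test.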

Mus musculus [17] = experiment: Reversal of morphine analgesic tolerance in 10 ug, it BID for 7 days morphine pre-treated Swiss mouse assessed as latency of licking/biting/jumping at 10 ug, it administered as single bolus injection 15 mins prior to morphine challenge on day 8 by hot-plate test; type: functional, organism-based; in short: as §2
Rattus norvegicus [18] = experiment: Analgesic activity in Wistar rat assessed as inhibition of NMDA-induced pain at 0.1 ug, it administered 30 mins prior to NMDA challenge measured for 10 mins; type: functional
In short: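 Male Wistar rats (180-250 g), n = 6 per group, with intrathecal lumbar PE-10 catheters checked by lidocaine paralysis. Dosed 0.1 µg intrathecally 30 min before 5 nmol NMDA given intrathecally. Duration of scratching, biting and licking recorded for 10 min immediately after NMDA. Saline (10 µL) group as control. One-way ANOVA with Student-Newman-Keuls test.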

SMILES | IC50 (D-amino-acid oxidase [1]) | other results
O=c1[nH]c2ccc(OCc3ccccc3)nc2[nH]c1=O | > 300 µM | –
O=c1[nH]c2ccc(OCCc3ccccc3)nc2[nH]c1=O | > 300 µM | –
O=C(O)c1cnc2[nH]c(=O)c(=O)[nH]c2c1 | > 1000 µM | –
O=c1[nH]c2nccc(Cl)c2[nH]c1=O | 0.18 µM | IC50 (D-amino-acid oxidase [2]): 0.14 µM; IC50 (D-amino-acid oxidase [3]): 0.21 µM; Activity (Rattus norvegicus [4]): inactive; Activity (Rattus norvegicus [5]): Dose-dependent effect; ED50 (Rattus norvegicus [5]): 0.25 µg; Emax (Rattus norvegicus [5]; Rattus norvegicus, Wistar): 67.1%; Activity (Rattus norvegicus [6]): inactive; MPE (Rattus norvegicus [7]): 54.4%; Activity (Rattus norvegicus [8]): Non-toxic; MPE (Rattus norvegicus [9]): 80.8%; Activity (Rattus norvegicus [10]): Active; Activity (Rattus norvegicus [11]): Active; Activity (Mus musculus [12]): 30%; Activity (Mus musculus [13]): inactive; Activity (Mus musculus [14]): Dose-dependent effect; ED50 (Mus musculus [14]): 1.8 mg/kg; Emax (Mus musculus [14]): 49%; bioavailability [15]: 30%; Activity (Mus musculus [16]): Active; Activity (Mus musculus [17]): Active
COC(=O)c1cnc2[nH]c(=O)c(=O)[nH]c2c1 | > 1000 µM | –
Cc1c(Cl)cnc2nc(O)c(O)nc12 | 0.26 µM | IC50 (D-amino-acid oxidase [2]): 4.16 µM; IC50 (D-amino-acid oxidase [3]): 1.13 µM
CC(C)Oc1ccnc2[nH]c(=O)c(=O)[nH]c12 | > 100 µM | –
Oc1nc2cc(Cl)cnc2nc1O | 6.7 µM | –
Cc1c(Br)cnc2nc(O)c(O)nc12 | 0.4 µM | –
Oc1nc2cccnc2nc1O | 5.7 µM | –
O=c1[nH]c2nccc(Br)c2[nH]c1=O | 0.22 µM | IC50 (D-amino-acid oxidase [2]): 2.24 µM; IC50 (D-amino-acid oxidase [3]): 2.24 µM
Oc1nc2cc(Br)cnc2nc1O | 12.4 µM | –
Oc1nc2cc(C(F)(F)F)cnc2nc1O | 22.9 µM | –
Cc1ccnc2[nH]c(=O)c(=O)[nH]c12 | 0.63 µM | –
Oc1noc2cc(Cl)ccc12 | 0.21 µM | IC50 (D-amino-acid oxidase [2]): 0.09 µM
O=c1[nH]c2nccc(OCCc3ccccc3)c2[nH]c1=O | > 300 µM | –
Cc1ccc2nc(O)c(O)nc2n1 | 17.7 µM | –
C[C@]12N[C@H](Cc3ccccc31)c1ccccc12 [DIZOCILPINE] | – | inhibition (INH) (Rattus norvegicus [18]): 80%

SMILES | IC50 (D-amino-acid oxidase [1]) | other results
O=c1[nH]c2ncc(Br)c(Br)c2[nH]c1=O | 0.53 µM | –
O=c1[nH]c2ncc(Br)c(Cl)c2[nH]c1=O | 0.48 µM | –
O=c1[nH]c2nccc(OCCCc3ccccc3)c2[nH]c1=O | > 300 µM | –
Oc1nc2ccccc2nc1O | 33.6 µM | –
O=c1[nH]c2nccc(C(F)(F)F)c2[nH]c1=O | 0.52 µM | –
O=c1[nH]c2ncc(Cl)c(Cl)c2[nH]c1=O | 0.65 µM | –
CCOc1ccc2[nH]c(=O)c(=O)[nH]c2n1 | > 100 µM | –
COc1ccnc2[nH]c(=O)c(=O)[nH]c12 | 85.7 µM | –
O=c1[nH]c2cc(F)cnc2[nH]c1=O | 0.46 µM | –
Cc1cnc2nc(O)c(O)nc2c1 | 36.7 µM | –
CCOc1ccnc2[nH]c(=O)c(=O)[nH]c12 | > 100 µM | –
CCc1ccnc2[nH]c(=O)c(=O)[nH]c12 | 2.4 µM | –
O=c1[nH]c2nccc(Oc3ccccc3)c2[nH]c1=O | > 1000 µM | –
O=c1[nH]c2nccc(OCc3ccccc3)c2[nH]c1=O | > 300 µM | –
Cc1c(F)cnc2[nH]c(=O)c(=O)[nH]c12 | 0.15 µM | IC50 (D-amino-acid oxidase [2]): 0.15 µM; IC50 (D-amino-acid oxidase [3]): 0.34 µM
Oc1nc2ccc(Cl)nc2nc1O | 20.3 µM | –
O=c1[nH]c2ncc(Cl)c(Br)c2[nH]c1=O | 0.24 µM | IC50 (D-amino-acid oxidase [2]): 7.99 µM; IC50 (D-amino-acid oxidase [3]): 1.38 µM
COc1ccc2nc(O)c(O)nc2n1 | > 100 µM | –
